High-throughput results (PubChem BioAssay)
Compounds with a hit are over-represented: about 2.5% of the library has one in this group of screens.
MC4R antag cAMP – MC4R antagonists of cAMP signaling, primary screen, cell-based, TR-FRET, antagonist arm of biased-ligand search | hit rate 0.48% among 360,000 | inhibition, % at 6.5 µM | Melanocortin receptor 4 (Homo sapiens), P32245 | MC4R-expressing cells, MTII-stimulated cAMP, LANCE TR-FRET;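 active means inhibition above its plate's cutoff, the mean of tested wells on that plate plus 3 SD, cut at about 29% in these data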
Target sequence (P32245 whole entry, looked up): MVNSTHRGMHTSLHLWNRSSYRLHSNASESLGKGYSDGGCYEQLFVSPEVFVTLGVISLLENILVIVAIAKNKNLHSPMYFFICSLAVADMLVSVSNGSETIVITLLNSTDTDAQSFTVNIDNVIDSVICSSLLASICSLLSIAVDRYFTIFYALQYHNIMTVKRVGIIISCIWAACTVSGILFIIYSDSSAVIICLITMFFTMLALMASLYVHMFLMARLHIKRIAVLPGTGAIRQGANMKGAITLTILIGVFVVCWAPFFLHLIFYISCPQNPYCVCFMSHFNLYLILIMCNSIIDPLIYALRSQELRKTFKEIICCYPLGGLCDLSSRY
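Assay system: U2OS cells stably expressing human melanocortin 4 receptor (MC4R) / Dosing: 6.5 µM / Timing: compound 30 min, challenge 1 h, detection 1 h / Measured by: Eu-cAMP/anti-cAMP TR-FRET, emission 671 nm / Replicates: singlicate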
MC4R barr agon – MC4R agonists recruiting beta-arrestin, primary screen, cell-based, luminescence, agonist arm of biased-ligand search | U2OS MC4R beta-arrestin complementation; percent of melanotan II response, DMSO zero | hit rate 0.98% among 360,000 | activation, % at 8.9 µM;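 active means activation above a per-plate cutoff, the mean activation of sample wells on that plate plus 3 SD, cut at about 8% in these data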
PG9 Ab binder – binders of HIV-1 gp120 antibody PG9, primary screen, biochemical, TR-FRET; TR-FRET gp120-PG9 antibody binding; AID 624416, 2012; HIV-1 gp120 / PG9 antibody interaction; inhibition, % at 6.7 µM; hit rate 0.43% among 360,000; in the data active means inhibition above about 8.5%
NTR1 agonist – agonists of human NTR1, primary screen, imaging, U2OS cells, beta-arrestin-GFP, high content | AID 493036, 2011 | hit rate 0.17% among 330,000 | activation, % at 20 µM | NTR1-U2OS beta-arrestin-GFP spot imaging, agonist mode | Neurotensin receptor type 1 (Homo sapiens), P30989;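 active means activation at or above 40% of the spot to cytoplasm intensity ratio, with at least 20 cells analyzed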
Target sequence (P30989 whole entry, looked up): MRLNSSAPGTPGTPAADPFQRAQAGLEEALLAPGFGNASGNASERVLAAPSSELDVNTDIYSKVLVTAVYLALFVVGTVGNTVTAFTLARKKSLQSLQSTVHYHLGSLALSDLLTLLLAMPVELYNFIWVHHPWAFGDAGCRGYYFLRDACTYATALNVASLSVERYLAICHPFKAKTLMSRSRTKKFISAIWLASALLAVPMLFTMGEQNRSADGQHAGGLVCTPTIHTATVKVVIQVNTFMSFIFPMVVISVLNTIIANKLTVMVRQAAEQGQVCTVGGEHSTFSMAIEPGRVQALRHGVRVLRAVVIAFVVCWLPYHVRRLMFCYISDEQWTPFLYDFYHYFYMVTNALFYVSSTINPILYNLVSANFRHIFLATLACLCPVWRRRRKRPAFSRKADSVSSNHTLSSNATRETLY
Rev-erbA mod – modulators of Rev-erb alpha DNA binding, primary screen, biochemical, FITC-DNA, fluorescence polarization, uHTS. Nuclear receptor subfamily 1 group D member 1 (Homo sapiens), P20393. Rev-erbα–FITC-DNA binding, 90 min. activity, % at 10 µM. hit rate 0.79% among 370,000;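 active means activity above about 14%, limit read from the data; passing the limit was not always enough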
NR1D1 mod conf – modulators of Rev-erb alpha DNA binding, confirmation, biochemical, FITC-DNA, fluorescence polarization, single point. shares compounds with Rev-erbA mod. activation, % at 25 µM. hit rate 61% among 3,000. 90 min. AID 1259319, 2017;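 active means activation at or above a set limit, or at least 3 SD above the negative control mean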
RORg DNA counter – modulation of RORgamma DNA binding, dose response, counter-screen for Rev-erb alpha modulator project, biochemical, fluorescence polarization, FITC-DNA | purified RORgamma protein-FITC-DNA binding | shares compounds with Rev-erbA mod | hit rate 8% among 910 | IC50, µM;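 active means Compounds whose fitted half-maximal concentration for disrupting protein-DNA binding is below 10 micromolar; the record names Rev-erb in its text, so the target is in doubt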
Of the large screens only hits and unclear results are named; the others gave an inactive call (follow-up assays come after a bar, where shown).

O=C(Nc1nnc(C2CCCCC2)s1)c1ccc(Br)s1	Rev-erbA mod 95.4 | NR1D1 mod conf 81.7 | RORg DNA counter inactive
Cc1cc(NC(=O)CC(C)(C)C)nc2c1c(=O)oc1ccccc12	Rev-erbA mod 38 | NR1D1 mod conf inactive
Cc1csc2ncc(C(=O)Nc3ccc4c(c3)OCCO4)c(=O)n12	Rev-erbA mod 27.8 | NR1D1 mod conf 13.8
CCCC(=O)Nc1cc(C)c2c(=O)oc3ccccc3c2n1	none
CCNC(=O)OC[C@H]1O[C@H](C#Cc2ccc(C(C)(C)C)cc2)C=C[C@H]1OC(C)=O	none (no result: MC4R antag cAMP, MC4R barr agon, NTR1 agonist)
Cc1sc2ncnc(SCC(=O)N3c4ccccc4Sc4ccc(Cl)cc43)c2c1C	Rev-erbA mod 131.6 | NR1D1 mod conf 17.1
CCc1nnc2sc(-c3ccc(NC(=O)c4ccco4)cc3)nn12	none
Cc1ccc2nc(-c3ccc(F)cc3)c(Cc3ccccc3C(F)(F)F)n2c1	Rev-erbA mod 16.9 (no result: MC4R antag cAMP, MC4R barr agon, NTR1 agonist) | NR1D1 mod conf inactive
CC(=O)Nc1cc2nc3ccccc3oc-2cc1=O	none (no result: MC4R antag cAMP, MC4R barr agon, NTR1 agonist)
CN1[C@@H](Cc2ccccc2)COc2cccc(N3CCSCC3)c2S1(=O)=O	none (no result: MC4R antag cAMP, MC4R barr agon, PG9 Ab binder, NTR1 agonist)
Cn1nc2c3cc(F)ccc3n(Cc3ccc(F)cc3)cc-2c1=O	none
COc1ccc(-n2c(C)cc(C(=O)COC(=O)c3cc(NC(=O)c4cccs4)c(OC)c(OC)c3)c2C)cc1	Rev-erbA mod 32 | NR1D1 mod conf inactive
O=Cc1[nH]c2ccccc2c1N(C(=O)CCl)c1ccc([N+](=O)[O-])cc1	none
Cc1ccccc1/C=C1\SC(=S)N(/N=C/c2cc([N+](=O)[O-])ccc2O)C1=O	Rev-erbA mod 21.6 | NR1D1 mod conf inactive
Cc1cc(Br)cn2c(Cc3cccc(F)c3)c(-c3cccc(Cl)c3)nc12	Rev-erbA mod 19 (no result: MC4R antag cAMP, MC4R barr agon, NTR1 agonist) | NR1D1 mod conf inactive
CCCC(=O)Nc1c(C(=O)OCC)oc2ccccc12	none
O=c1c2sc3nc(N4CCOCC4)c4c(c3c2ncn1C(c1ccccc1)c1ccccc1)CCCC4	Rev-erbA mod 29.6 (no result: NTR1 agonist) | NR1D1 mod conf 26.8
COC(=O)c1c(NC2=NS(=O)(=O)c3ccccc32)sc2c1CCC(C(C)(C)C)C2 (stereo not drawn)	Rev-erbA mod 29.5 (no result: NTR1 agonist) | NR1D1 mod conf 18.7
COC(=O)c1sc2ncccc2c1OCc1cccc(Cl)c1	none
COc1ccc(/C=N\NC(=O)c2ccccc2[N+](=O)[O-])cc1COc1c(F)c(F)c(F)c(F)c1F	Rev-erbA mod 19.8 | NR1D1 mod conf inactive
COc1cc(/C=C/C(=O)OCC(=O)c2ccc(S(=O)(=O)N3CCCCC3)cc2)cc(OC)c1OC	Rev-erbA mod 18 | NR1D1 mod conf inactive
Cc1cc2oc(C(=O)Nc3ccc(S(=O)(=O)Nc4ncccn4)cc3)c(C)c2cc1Cl	Rev-erbA mod 22 | NR1D1 mod conf inactive
CCOC(=O)/C(=C/C=C1\Sc2cc(C)c(C)cc2N1CC)C(C)=O	Rev-erbA mod 31.5 (no result: NTR1 agonist) | NR1D1 mod conf inactive
COC(=O)c1cc2c(c3c4cc(OC)ccc4n(S(=O)(=O)c4cccc(C)c4)c13)C(=O)N(Cc1ccc(C(F)(F)F)cc1)C2	Rev-erbA mod 18.2 (no result: MC4R antag cAMP, MC4R barr agon, NTR1 agonist) | NR1D1 mod conf inactive
CCCCN1CC(COCc2ccccc2)Oc2cccc(Oc3ccc(SC)c(C)c3)c2S1(=O)=O (stereo not drawn)	none (no result: MC4R antag cAMP, MC4R barr agon, NTR1 agonist)
COc1ccc(NC(=O)c2ccc(C)cc2)c(OC)c1	none
COc1ccc2nc(SCc3cccnc3)c(C#N)cc2c1	Rev-erbA mod 85.9 | NR1D1 mod conf 56.4 | RORg DNA counter inactive
CC(C)CNC(=O)C1(C)CCCCCN1Cc1ccccc1-c1ccccc1 (stereo not drawn)	Rev-erbA mod 20 (no result: NTR1 agonist) | NR1D1 mod conf inactive
COCCn1c(SCC(=O)c2c[nH]c3ccccc23)nnc1-c1ccncc1	none (no result: PG9 Ab binder, Rev-erbA mod)
COC(=O)c1ccc(CSc2ncnc3ccccc23)o1	none
COc1ccc(-c2nnc(S/C(=C/c3ccc(Cl)cc3)C(=O)O)o2)cc1	none
COc1ccc(C2CC(c3ccc(Cl)c(Cl)c3)Nc3nc(N)nn32)cc1 (stereo not drawn)	Rev-erbA mod 31.4 | NR1D1 mod conf 16.6
CC(C)(C)OC(=O)[C@H](Cc1ccccc1)NC(=O)c1ncn2c1c(=O)[nH]c1ccc(Br)cc12	Rev-erbA mod 168.3 (no result: NTR1 agonist) | NR1D1 mod conf inactive
C[C@@H](NC(=O)C[C@H]1CC[C@H]2[C@@H](COc3ccc(NC(=O)Nc4ccccc4)cc3C(=O)N2C)O1)c1ccccc1	Rev-erbA mod 26.2 (no result: MC4R antag cAMP, MC4R barr agon, PG9 Ab binder, NTR1 agonist) | NR1D1 mod conf 20.3
CCN(CC)S(=O)(=O)c1ccc(N/N=C(\C)c2ccc3c(c2)OCO3)c([N+](=O)[O-])c1	none
CCOC(=O)CSc1nc(N)c(C#N)c(-c2ccc(OCC)cc2)c1C#N	MC4R barr agon 9.4, PG9 Ab binder 11.5, Rev-erbA mod 55.5 | NR1D1 mod conf 29.0
Cc1ccc(-c2cc(C(=O)NCc3cnn(C)c3C)c3cc(Br)ccc3n2)cc1	Rev-erbA mod 31.8 | NR1D1 mod conf inactive
CCC(C)CNC(=O)CN1C(=O)C2CCCCN2C(=O)c2ccccc21 (stereo not drawn)	none (no result: MC4R antag cAMP, MC4R barr agon, PG9 Ab binder, NTR1 agonist)
CNc1ccccc1/C(O)=C(\C#N)C(=O)NCc1cccc2ccccc12	Rev-erbA mod 42 (no result: MC4R antag cAMP, MC4R barr agon, PG9 Ab binder, NTR1 agonist) | NR1D1 mod conf 26
COc1ccc(CN2C(C(=O)NCC(C)C)CSCCS2(=O)=O)cc1 (stereo not drawn)	none (no result: MC4R antag cAMP, MC4R barr agon, PG9 Ab binder, NTR1 agonist)
COP1(=O)CCOCC[C@H](CC(C)C)NC(=O)[C@H](CC(C)C)N1 (stereo partly drawn)	none (no result: MC4R antag cAMP, MC4R barr agon, PG9 Ab binder, NTR1 agonist)
Cc1[nH]c2ccccc2c1CC(=O)Nc1ccc(Nc2cccnc2)c(-c2ccc(Cl)c(Cl)c2)c1	none (no result: MC4R antag cAMP, MC4R barr agon, NTR1 agonist)
COc1ccc(S[C@]2(C(=O)N3CCOCC3)CC(=O)N(c3ccsc3)[C@@H]2c2ccc(OC)cc2)cc1	none (no result: MC4R antag cAMP, MC4R barr agon, PG9 Ab binder, NTR1 agonist)
CCOC(=O)c1ccc(Nc2cc(C)nc(-c3ccccc3O)n2)cc1	Rev-erbA mod 38.0 | NR1D1 mod conf inactive
